Laboratory results: ChEMBL document CHEMBL1141474, “Cryptolepine analogues containing basic aminoalkyl side-chains at C-11: synthesis, antiplasmodial activity, and cytotoxicity” (Bioorg Med Chem Lett, 2008)

How the values were obtained:
[1] = system: HUVEC; experiment: Cytotoxicity against HUVEC cells; assay type: cell-based; conditions: Homo sapiens
[2] = Ratio of IC50 for human HUVEC cells to IC50 for Plasmodium falciparum W2; assay type: functional
Procedure, shortened: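 Ratio of HUVEC (human umbilical vein endothelial cell) cytotoxicity IC50 to in vitro IC50 against the chloroquine-resistant P. falciparum W2 strain.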

[3] = system: Plasmodium falciparum; experiment: Antiplasmodial activity against chloroquine-resistant Plasmodium falciparum W2; assay type: functional, organism-based

SMILES	IC50 [1] [nM]	Ratio IC50 [2]	IC50 [3] [nM]
CCN(CC)CCNc1c2ccccc2[n+](C)c2c1[nH]c1ccccc12.[Cl-]	674	8.2	82
CN(C)CCCNc1c2ccccc2[n+](C)c2c1[nH]c1ccccc12.[Cl-]	155	5.2	30
CCN(CC)CCCNc1c2ccccc2[n+](C)c2c1[nH]c1ccccc12.[Cl-]	114	3.6	32
CC(C)NCCCNc1c2ccccc2[n+](C)c2c1[nH]c1ccccc12.[Cl-]	794	36.1	22
CCN(CC)CCCC(C)Nc1c2ccccc2[n+](C)c2c1[nH]c1ccccc12.[Cl-] (stereo not drawn)	35	0.3	127
CC(CN(C)C)Nc1c2ccccc2[n+](C)c2c1[nH]c1ccccc12.[Cl-] (stereo not drawn)	617	4.7	132
C[n+]1c2ccccc2c(NC2CCNCC2)c2[nH]c3ccccc3c21.[Cl-]	2040	46.4	44
CN(C)CC(C)(C)CNc1c2ccccc2[n+](C)c2c1[nH]c1ccccc12.[Cl-]	82	0.5	184
C[n+]1c2ccccc2c(NCCCN2CCCCC2)c2[nH]c3ccccc3c21.[Cl-]	1160	32.3	36
CN(C)CCNc1c2ccccc2[n+](C)c2c1[nH]c1ccccc12.[Cl-]	161	3.2	50
C[n+]1c2ccccc2cc2[n-]c3ccccc3c21.Cl [CRYPTOLEPINE HYDROCHLORIDE]	1180	1.6	755
